Here are results for three molecules from ChEMBL document CHEMBL4033714, “Discovery of BI 135585, an in vivo efficacious oxazinanone-based 11β hydroxysteroid dehydrogenase type 1 inhibitor” (Bioorg Med Chem, 2017).

As usually defined, the inhibition in vivo is the percentage by which the read-out fell short of the control. What is called IC50 is the concentration needed to halve the response being measured. What is called MRT is the average time that molecules of a dose stay in the body. A word on the half-life: it is the time needed for the level to fall by half in the phase considered. As a reminder, the clearance is the volume of plasma or blood freed of the substance per unit of time. Broadly, the solubility is the dissolved amount per volume that the medium holds. Broadly, the EC50 is the concentration needed to bring the measured effect to its halfway point. A word on the inhibition: it is the share of the control response that was lost under treatment. One may read the bioavailability as dose-corrected exposure relative to a reference, in per cent. A word on the logP: it is a log measure of how a compound divides between an organic and an aqueous phase.

The test system of data set [1] is Cynomolgus monkey. The data set can be described thus: In-vivo inhibition of 11beta-HSD1 in cynomolgus monkey abdominal subcutaneous adipose tissue assessed as reduction in cortisol level at 1 mg/kg, po using [2H]-cortisone as substrate after 22 hrs by HPLC analysis relative to control. It counts as functional. The following applies: Macaca fascicularis. The gist of the method:
(§1)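 Cynomolgus monkeys were dosed orally. Perirenal and abdominal subcutaneous adipose tissue was then taken, and cortisone-to-cortisol conversion was measured ex vivo. Reduction in cortisol is expressed relative to vehicle-treated animals.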

The target in data set [2] is T1, 17-beta-hydroxysteroid dehydrogenase type 1 (Homo sapiens, UniProt P14061).
T1 sequence (P14061 whole entry): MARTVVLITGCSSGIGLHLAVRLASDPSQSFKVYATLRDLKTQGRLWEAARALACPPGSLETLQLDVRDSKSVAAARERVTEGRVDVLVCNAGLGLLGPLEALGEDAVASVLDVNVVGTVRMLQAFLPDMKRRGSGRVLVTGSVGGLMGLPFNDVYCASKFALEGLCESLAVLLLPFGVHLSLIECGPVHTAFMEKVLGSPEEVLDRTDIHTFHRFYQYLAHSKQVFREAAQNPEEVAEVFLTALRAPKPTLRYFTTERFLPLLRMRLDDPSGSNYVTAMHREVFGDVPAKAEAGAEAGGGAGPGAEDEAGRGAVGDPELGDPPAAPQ
In words: Inhibition of 17beta-HSD1 (unknown origin).

Data set [3] is described as follows: Mean residence time in po dosed cynomolgus monkey. The format is ADME, organism-based, Macaca fascicularis. Conditions: in vivo.
The nature of data set [4]: Half life in rat liver microsomes. The format is ADME, microsome. A general note: Liver microsomes are a subcellular fraction often used to study metabolism.
Data set [5] is described as follows: Protein binding in human plasma. It counts as ADME, cell-free. Conditions: read-out: PPB (converted).
Data set [6] can be described thus: Half life in cynomolgus monkey liver microsomes. It counts as ADME, Macaca fascicularis, microsome.
Data set [7] deals with Cynomolgus monkey. In words: Dose normalized AUC in iv dosed cynomolgus monkey. It counts as ADME, organism-based, Macaca fascicularis. The following applies: in vivo.
The nature of data set [8]: Clearance in iv dosed cynomolgus monkey. Conditions: in vivo. The format is ADME, organism-based, Macaca fascicularis.
The nature of data set [9]: Mean residence time in iv dosed cynomolgus monkey. The format is ADME, organism-based, Macaca fascicularis. The following applies: in vivo.
In another data set the target is Cytochrome P450 2D6 (Homo sapiens, UniProt P10635). The data set can be described thus: Inhibition of CYP2D6 (unknown origin). It counts as ADME.
A short description of data set [10]: Aqueous solubility of the compound. It counts as physicochemical. The essentials:
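Solubility measured in water, with each compound tested as amorphous material.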

A short description of data set [11]: Half life in human liver microsomes. It counts as ADME, microsome.
Data set [12] addresses T2, Nuclear receptor subfamily 1 group I member 2 (Homo sapiens, UniProt O75469).
T2 sequence (O75469 whole entry): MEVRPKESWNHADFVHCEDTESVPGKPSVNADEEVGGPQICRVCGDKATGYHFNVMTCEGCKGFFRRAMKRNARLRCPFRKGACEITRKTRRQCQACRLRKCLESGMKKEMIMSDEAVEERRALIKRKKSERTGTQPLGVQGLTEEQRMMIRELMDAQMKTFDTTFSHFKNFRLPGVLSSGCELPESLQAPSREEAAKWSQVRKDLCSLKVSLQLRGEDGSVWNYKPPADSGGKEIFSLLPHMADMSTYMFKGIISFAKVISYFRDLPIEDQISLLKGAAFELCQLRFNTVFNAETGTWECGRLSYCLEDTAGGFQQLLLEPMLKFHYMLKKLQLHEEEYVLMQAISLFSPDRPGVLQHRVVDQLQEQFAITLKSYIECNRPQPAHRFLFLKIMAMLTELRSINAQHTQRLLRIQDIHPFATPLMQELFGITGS
The data set can be described thus: Inhibition of PXR (unknown origin). It counts as ADME.

Data set [13] has as its system Cynomolgus monkey. In words: In-vivo inhibition of 11beta-HSD1 in cynomolgus monkey perirenal adipose tissue assessed as reduction in cortisol level at 3 mg/kg, po using [2H]-cortisone as substrate after 22 hrs by HPLC analysis relative to control. The format is functional. Conditions: Macaca fascicularis. The essentials:
as §1

A further data set deals with hERG (Homo sapiens, UniProt Q12809). In words: Inhibition of human ERG at 10 uM by patch clamp assay relative to control. For orientation: In patch-clamp work, channel activity is measured electrically.
Another data set concerns the target CYP3A4 (Homo sapiens, UniProt P08684). In words: (§2) Inhibition of recombinant CYP3A4 (unknown origin). It counts as ADME. The following applies: recombinant CYP3A4.
The nature of data set [14]: Volume of distribution at steady state in iv dosed cynomolgus monkey. It counts as ADME, organism-based, Macaca fascicularis. Conditions: in vivo, read-out: Vdss.
For data set [15], the target named is Voltage-gated inwardly rectifying potassium channel KCNH2 (Homo sapiens, UniProt Q12809). In words: Inhibition of human ERG.
A short description of data set [16]: Oral bioavailability in cynomolgus monkey. It counts as ADME, organism-based, Macaca fascicularis. Conditions: in vivo.
A further data set concerns the target CYP2C9 (Homo sapiens, UniProt P11712). In words: (§3) Inhibition of CYP2C9 (unknown origin). It counts as ADME.
A short description of data set [17]: Partition coefficient, log P of the compound. The format is physicochemical. Conditions: octanol/water.
For data set [18], the system named is Cynomolgus monkey. The data set can be described thus: In-vivo inhibition of 11beta-HSD1 in cynomolgus monkey perirenal adipose tissue assessed as reduction in cortisol level at 1 mg/kg, po using [2H]-cortisone as substrate after 22 hrs by HPLC analysis relative to control. It counts as functional. The following applies: Macaca fascicularis. The gist of the method: as §1

Data set [19] has as its system Cynomolgus monkey. The data set can be described thus: In-vivo inhibition of 11beta-HSD1 in cynomolgus monkey abdominal subcutaneous adipose tissue assessed as reduction in cortisol level at 3 mg/kg, po using [2H]-cortisone as substrate after 22 hrs by HPLC analysis relative to control. It counts as functional. Conditions: Macaca fascicularis. The essentials: as §1

Data set [20] deals with T3, 3 beta-hydroxysteroid dehydrogenase/Delta 5-->4-isomerase type 2 (Homo sapiens, UniProt P26439).
T3 sequence (P26439 whole entry): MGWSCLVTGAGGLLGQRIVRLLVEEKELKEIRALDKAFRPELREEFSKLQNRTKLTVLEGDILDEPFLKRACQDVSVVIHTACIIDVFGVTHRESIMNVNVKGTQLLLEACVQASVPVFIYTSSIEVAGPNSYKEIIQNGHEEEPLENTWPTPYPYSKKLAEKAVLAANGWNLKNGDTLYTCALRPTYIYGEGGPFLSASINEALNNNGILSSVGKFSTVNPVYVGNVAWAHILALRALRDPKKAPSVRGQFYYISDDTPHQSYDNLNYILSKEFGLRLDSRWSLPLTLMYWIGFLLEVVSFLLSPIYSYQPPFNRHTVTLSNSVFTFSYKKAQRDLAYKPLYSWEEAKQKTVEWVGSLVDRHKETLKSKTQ
In words: Inhibition of 3beta-HSD2 (unknown origin).

In data set [21] the target is T4, 11-beta-hydroxysteroid dehydrogenase type 2 (Homo sapiens, UniProt P80365).
T4 sequence (P80365 whole entry): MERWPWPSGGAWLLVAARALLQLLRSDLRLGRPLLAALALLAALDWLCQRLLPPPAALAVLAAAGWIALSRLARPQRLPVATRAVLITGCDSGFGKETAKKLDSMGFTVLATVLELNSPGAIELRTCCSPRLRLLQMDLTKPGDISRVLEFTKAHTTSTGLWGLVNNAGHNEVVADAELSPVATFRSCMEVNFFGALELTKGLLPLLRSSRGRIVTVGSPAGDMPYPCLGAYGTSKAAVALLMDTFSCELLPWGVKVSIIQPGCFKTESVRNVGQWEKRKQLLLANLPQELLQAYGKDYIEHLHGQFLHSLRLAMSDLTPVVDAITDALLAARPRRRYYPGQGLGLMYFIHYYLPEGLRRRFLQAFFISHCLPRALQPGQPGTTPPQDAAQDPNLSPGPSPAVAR
The data set can be described thus: Inhibition of 11beta-HSD2 (unknown origin).

The next data set has as its target Cytochrome P450 3A4 (Homo sapiens, UniProt P08684). The description is as §2. The format is ADME.
Another data set concerns the target Cytochrome P450 2C9 (Homo sapiens, UniProt P11712). The data set is described as §3. The format is ADME.

In brackets after ≈: the same amount, converted by molar mass.

Sequence of Cytochrome P450 2D6 (P10635 whole entry): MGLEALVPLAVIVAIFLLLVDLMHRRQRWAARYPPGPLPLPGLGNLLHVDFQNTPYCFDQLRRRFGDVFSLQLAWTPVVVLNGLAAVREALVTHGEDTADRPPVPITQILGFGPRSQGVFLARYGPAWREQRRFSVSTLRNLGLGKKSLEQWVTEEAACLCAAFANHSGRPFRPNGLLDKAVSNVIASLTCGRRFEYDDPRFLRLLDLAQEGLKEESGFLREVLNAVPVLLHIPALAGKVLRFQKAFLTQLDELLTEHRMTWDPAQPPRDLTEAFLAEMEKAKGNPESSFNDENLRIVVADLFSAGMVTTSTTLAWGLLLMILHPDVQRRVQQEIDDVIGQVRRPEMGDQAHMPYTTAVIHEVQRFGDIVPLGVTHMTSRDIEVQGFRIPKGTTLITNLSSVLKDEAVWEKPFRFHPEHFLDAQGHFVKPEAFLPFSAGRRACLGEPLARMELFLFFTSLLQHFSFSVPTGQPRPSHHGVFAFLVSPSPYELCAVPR
Sequence of hERG (Q12809 whole entry): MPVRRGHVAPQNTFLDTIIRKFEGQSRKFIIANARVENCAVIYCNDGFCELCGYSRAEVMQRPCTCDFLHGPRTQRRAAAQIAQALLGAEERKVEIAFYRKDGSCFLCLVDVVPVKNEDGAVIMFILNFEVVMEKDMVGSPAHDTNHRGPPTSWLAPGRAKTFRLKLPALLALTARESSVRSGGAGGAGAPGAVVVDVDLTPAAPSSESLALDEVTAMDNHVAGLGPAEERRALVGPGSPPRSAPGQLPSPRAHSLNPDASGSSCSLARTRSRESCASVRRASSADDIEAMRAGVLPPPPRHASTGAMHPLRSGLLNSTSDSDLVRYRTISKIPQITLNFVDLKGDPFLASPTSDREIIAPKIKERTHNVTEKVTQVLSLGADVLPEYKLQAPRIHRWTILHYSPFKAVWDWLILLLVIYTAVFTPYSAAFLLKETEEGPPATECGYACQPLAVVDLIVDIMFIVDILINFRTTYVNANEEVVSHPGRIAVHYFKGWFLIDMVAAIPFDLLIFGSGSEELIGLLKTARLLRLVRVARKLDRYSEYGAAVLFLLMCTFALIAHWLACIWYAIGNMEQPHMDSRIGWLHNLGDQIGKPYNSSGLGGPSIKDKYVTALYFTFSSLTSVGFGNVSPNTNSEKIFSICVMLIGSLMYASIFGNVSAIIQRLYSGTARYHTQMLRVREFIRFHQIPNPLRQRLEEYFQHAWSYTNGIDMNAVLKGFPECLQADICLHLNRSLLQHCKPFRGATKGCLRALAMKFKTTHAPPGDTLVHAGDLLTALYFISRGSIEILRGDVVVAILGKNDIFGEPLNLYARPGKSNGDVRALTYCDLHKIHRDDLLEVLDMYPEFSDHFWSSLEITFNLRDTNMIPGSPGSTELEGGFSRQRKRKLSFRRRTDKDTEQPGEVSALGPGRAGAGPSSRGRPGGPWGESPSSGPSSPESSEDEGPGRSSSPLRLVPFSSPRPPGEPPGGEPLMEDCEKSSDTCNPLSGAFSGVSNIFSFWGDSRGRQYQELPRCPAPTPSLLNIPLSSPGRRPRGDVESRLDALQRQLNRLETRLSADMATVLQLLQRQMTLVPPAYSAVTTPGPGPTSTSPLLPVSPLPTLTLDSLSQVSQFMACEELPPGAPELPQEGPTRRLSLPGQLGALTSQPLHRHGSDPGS
Sequence of CYP3A4 (P08684 whole entry): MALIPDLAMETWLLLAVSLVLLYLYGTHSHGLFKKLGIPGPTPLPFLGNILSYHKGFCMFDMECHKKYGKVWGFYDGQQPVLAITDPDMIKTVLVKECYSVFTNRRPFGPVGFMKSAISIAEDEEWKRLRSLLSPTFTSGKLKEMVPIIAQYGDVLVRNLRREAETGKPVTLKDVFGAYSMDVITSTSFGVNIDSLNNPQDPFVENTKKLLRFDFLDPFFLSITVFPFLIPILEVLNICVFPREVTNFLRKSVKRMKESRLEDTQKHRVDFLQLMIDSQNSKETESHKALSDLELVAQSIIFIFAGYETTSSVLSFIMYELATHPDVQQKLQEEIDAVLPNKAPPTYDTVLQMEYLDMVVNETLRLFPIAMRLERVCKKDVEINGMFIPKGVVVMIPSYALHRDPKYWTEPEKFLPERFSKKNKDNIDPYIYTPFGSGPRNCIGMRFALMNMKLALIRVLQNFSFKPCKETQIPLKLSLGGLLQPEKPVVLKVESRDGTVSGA
Sequence of Cytochrome P450 3A4 (P08684 whole entry): as above
Sequence of Voltage-gated inwardly rectifying potassium channel KCNH2 (Q12809 whole entry): as the sequence (Q12809 whole entry) above
Sequence of Cytochrome P450 2C9 (P11712 whole entry): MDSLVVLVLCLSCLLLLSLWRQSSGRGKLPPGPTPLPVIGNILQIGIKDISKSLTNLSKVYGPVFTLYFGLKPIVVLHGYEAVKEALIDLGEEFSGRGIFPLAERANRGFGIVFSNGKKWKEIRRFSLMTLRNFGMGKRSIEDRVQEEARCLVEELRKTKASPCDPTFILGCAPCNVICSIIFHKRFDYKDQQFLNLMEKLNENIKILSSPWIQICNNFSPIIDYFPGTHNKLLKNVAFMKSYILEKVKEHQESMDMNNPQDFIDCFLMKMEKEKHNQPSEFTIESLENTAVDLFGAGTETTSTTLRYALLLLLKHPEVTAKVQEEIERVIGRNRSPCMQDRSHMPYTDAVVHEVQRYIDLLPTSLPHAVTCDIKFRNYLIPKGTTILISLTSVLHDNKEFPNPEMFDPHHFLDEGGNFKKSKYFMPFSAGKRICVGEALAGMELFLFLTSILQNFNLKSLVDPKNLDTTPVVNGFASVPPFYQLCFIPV
Sequence of CYP2C9 (P11712 whole entry): as above

Turning to `C[C@@H](c1ccc(-c2ccn(C)c(=O)c2)cc1)N1CC[C@](CC(C)(C)O)(c2ccccc2)OC1=O`, the inhibition in vivo at 1 mg/kg with Cynomolgus monkey [1] and with Cynomolgus monkey [18] was 67% each time. Also, the IC50 in data set [2] was more than 10 µM; at Cytochrome P450 2D6 it was more than 50 µM; at CYP3A4, more than 50 µM; in data set [15], more than 100 µM; on CYP2C9, more than 50 µM; in data set [20], more than 10 µM. For the same molecule, the IC50 in data set [21] is more than 10 µM. Further, the MRT in data set [3] turned out to be 8.7 h; in data set [9], 5.5 h. Moreover, the half-life in data set [4], in data set [6] and in data set [11] was more than 1.5 h throughout. For the same molecule, the fraction unbound in data set [5] was 0.084. The molecule also had an AUC/dose in the data set with Cynomolgus monkey [7] of 2500 nM·h. This molecule came in with a clearance in data set [8] of 7.5 mL/min/kg. The solubility in [10] (aqueous medium, read-out: solubility) was found to be 220 µg/mL (≈ 478 µM). Also, the concentration for a half-maximal effect (EC50) in data set [12] was more than 10 µM. Further, the inhibition in vivo at 3 mg/kg came to 90% in the data set on Cynomolgus monkey [13] and 95% in the data set on Cynomolgus monkey [19]. Moreover, on hERG, the inhibition at 10 µM was less than 10%. The Vd in [14] turned out to be 2.5 L/kg. In data set [16], this molecule yielded a bioavailability of 54%. For the same molecule, in data set [17], the logP stood at 2.6.
As to `C[C@@H](c1ccc(-c2ccc(=O)n(C)n2)cc1)N1CC[C@](CC(C)(C)O)(c2ccccc2)OC1=O`, the half-life was more than 1.5 h in data set [4], more than 0.75 h in [6] and more than 1.5 h in data set [11]. Besides, the IC50 against Cytochrome P450 2D6, on Cytochrome P450 3A4 and against Cytochrome P450 2C9 was more than 50 µM each time. The inhibition at 10 µM at hERG came out at 50%.
For the molecule `C[C@@H](c1ccc(-c2ccc(F)cc2F)cc1)N1CC[C@](CCO)(c2ccc(F)cc2)OC1=O`, in data set [10] (buffer, BLD = below limit of detection), the solubility result was “Bld”. The molecule further gave a logP in data set [17] of 4.2.
